Test results published in ChEMBL document CHEMBL1641462, “Synthesis and in vivo evaluation of ¹⁸F-fluoroethyl GF120918 and XR9576 as positron emission tomography probes for assessing the function of drug efflux transporters” (Bioorg Med Chem, 2011).

Columns and labels:
Blood [1] = assay: Biodistribution in FVB mouse blood assessed per gram of tissue at 1 to 4.8 MBq, iv after 5 mins; type: ADME, organism-based; details: in vivo
Outline: (§1)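 Male FVB mice (8–10 weeks, 25–29 g) received tracer iv (1.0–4.8 MBq, 7.1–34 pmol). Killed by cervical dislocation at 5, 15, 30, 60 or 90 min. Blood taken by heart puncture; tissues dissected, weighed and gamma-counted. Activity decay-corrected to injection time and given as %ID/g; mean ± SD, n = 4 per time point.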

Muscle tissue [2] = assay: Biodistribution in FVB mouse muscle assessed per gram of tissue at 1 to 4.8 MBq, iv after 90 mins; type: ADME, organism-based; details: in vivo, 1.5 h; outline: as §1
Liver [3] = assay: Biodistribution in FVB mouse liver assessed per gram of tissue at 1 to 4.8 MBq, iv after 15 mins; type: ADME, organism-based; details: in vivo, 0.25 h; outline: as §1
Muscle tissue [4] = assay: Biodistribution in FVB mouse muscle assessed per gram of tissue at 1 to 4.8 MBq, iv after 30 mins; type: ADME, organism-based; details: in vivo, 0.5 h; outline: as §1
Brain [5] = assay: Biodistribution in FVB mouse brain assessed per gram of tissue at 1 to 4.8 MBq, iv after 15 mins; type: ADME, organism-based; details: in vivo, 0.25 h; outline: as §1
Brain [6] = assay: AUC (0 to 60 mins) in wild type mouse brain at 2.8 to 5.6 MBq, iv co-administered with GF120918; type: ADME, organism-based; details: in vivo
Outline: (§2)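 Small-animal PET in male wild-type and knockout mice under isoflurane (1.0–1.5%), prone on the scanner bed. Tracer (2.8–5.6 MBq, 20–40 pmol) given iv, with or without co-injected GF120918 at 5 mg/kg. Dynamic 60-min list-mode scan. Decay-corrected SUV read from ROIs on brain, and on the ventricular cavity for blood. AUC taken over 0–60 min in SUV·min; n = 4 per group.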

Lung [7] = assay: Biodistribution in FVB mouse lung assessed per gram of tissue at 1 to 4.8 MBq, iv after 15 mins; type: ADME, organism-based; details: in vivo, 0.25 h; outline: as §1
Kidney = assay: Biodistribution in FVB mouse kidney assessed per gram of tissue at 1 to 4.8 MBq, iv after 15 mins; type: ADME, organism-based; details: in vivo, 0.25 h; outline: as §1
Brain [8] = assay: Biodistribution in FVB mouse brain assessed per gram of tissue at 1 to 4.8 MBq, iv after 60 mins; type: ADME, organism-based; details: in vivo, 1 h; outline: as §1
Brain [9] = assay: Biodistribution in P-gp knockout mouse brain at 3.3 to 4.9 MBq, iv after up to 60 mins; type: ADME, organism-based; details: in vivo, 1 h
Blood [10] = assay: Biodistribution in FVB mouse blood assessed per gram of tissue at 1 to 4.8 MBq, iv after 90 mins; type: ADME, organism-based; details: in vivo, 1.5 h; outline: as §1
Brain [11] = assay: AUC (0 to 60 mins) in P-gp/BCRP knockout mouse brain at 2.8 to 5.6 MBq, iv; type: ADME, organism-based; details: in vivo; outline: as §2
Spleen [12] = assay: Biodistribution in FVB mouse spleen assessed per gram of tissue at 1 to 4.8 MBq, iv after 60 mins; type: ADME, organism-based; details: in vivo, 1 h
Outline: (§3)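 Male FVB mice (8–10 weeks, 25–29 g) given tracer 1.0–4.8 MBq/7.1–34 pmol iv; killed by cervical dislocation at set times (n = 4 per group). Blood by heart puncture; tissues dissected, weighed and gamma counted. Radioactivity decay-corrected to injection time, expressed as %ID/g, mean ± SD.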

Lung [13] = assay: Biodistribution in FVB mouse lung assessed per gram of tissue at 1 to 4.8 MBq, iv after 5 mins; type: ADME, organism-based; details: in vivo; outline: as §1
[14] = Biodistribution in FVB mouse small intestine assessed per gram of tissue at 1 to 4.8 MBq, iv after 15 mins; type: ADME, organism-based; details: in vivo, 0.25 h; outline: as §3
Brain [15] = assay: Metabolic stability in FVB mouse brain assessed as recovery of radioactivity at 1 to 4.8 MBq, iv by HPLC analysis; type: ADME, organism-based; details: in vivo
Outline: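 Brain homogenate or plasma from tracer plus GF120918 (5 mg/kg) co-injected FVB mice deproteinized with equal volume ice-cold acetonitrile; radioactivity in supernatant, precipitate and HPLC waste gamma counted to give recovery, mean ± SD (n = 7).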

Pancreas = assay: Biodistribution in FVB mouse pancreas assessed per gram of tissue at 1 to 4.8 MBq, iv after 30 mins; type: ADME, organism-based; details: in vivo, 0.5 h; outline: as §3
Muscle tissue [16] = assay: Biodistribution in FVB mouse muscle assessed per gram of tissue at 1 to 4.8 MBq, iv after 60 mins; type: ADME, organism-based; details: in vivo, 1 h; outline: as §1
Lung [17] = assay: Biodistribution in FVB mouse lung assessed per gram of tissue at 1 to 4.8 MBq, iv after 30 mins; type: ADME, organism-based; details: in vivo, 0.5 h; outline: as §1
[18] = Biodistribution in FVB mouse small intestine assessed per gram of tissue at 1 to 4.8 MBq, iv after 60 mins; type: ADME, organism-based; details: in vivo, 1 h; outline: as §3
Heart [19] = assay: Biodistribution in FVB mouse heart assessed per gram of tissue at 1 to 4.8 MBq, iv after 60 mins; type: ADME, organism-based; details: in vivo, 1 h; outline: as §1
[20] = Biodistribution in FVB mouse small intestine assessed per gram of tissue at 1 to 4.8 MBq, iv after 30 mins; type: ADME, organism-based; details: in vivo, 0.5 h; outline: as §3
Spleen [21] = assay: Biodistribution in FVB mouse spleen assessed per gram of tissue at 1 to 4.8 MBq, iv after 15 mins; type: ADME, organism-based; details: in vivo, 0.25 h; outline: as §3
Brain [22] = assay: AUC (0 to 60 mins) in wild type mouse brain at 2.8 to 5.6 MBq, iv; type: ADME, organism-based; details: in vivo; outline: as §2
Blood [23] = assay: AUC (0 to 60 mins) in BCRP knockout mouse blood at 2.8 to 5.6 MBq, iv; type: ADME, tissue-based; outline: as §2
Heart [24] = assay: Biodistribution in FVB mouse heart assessed per gram of tissue at 1 to 4.8 MBq, iv after 30 mins; type: ADME, organism-based; details: in vivo, 0.5 h; outline: as §1
[25] = Biodistribution in FVB mouse small intestine assessed per gram of tissue at 1 to 4.8 MBq, iv after 90 mins; type: ADME, organism-based; details: in vivo, 1.5 h; outline: as §3
Blood [26] = assay: Biodistribution in FVB mouse blood assessed per gram of tissue at 1 to 4.8 MBq, iv after 30 mins; type: ADME, organism-based; details: in vivo, 0.5 h; outline: as §1
Bone [27] = assay: Biodistribution in FVB mouse bone assessed per gram of tissue at 1 to 4.8 MBq, iv after 5 mins; type: ADME, organism-based, Bone element; details: in vivo; outline: as §1
Muscle tissue [28] = assay: Biodistribution in FVB mouse muscle assessed per gram of tissue at 1 to 4.8 MBq, iv after 5 mins; type: ADME, organism-based; details: in vivo; outline: as §1
Blood [29] = assay: AUC (0 to 60 mins) in wild type mouse blood at 2.8 to 5.6 MBq, iv; type: ADME, tissue-based; outline: as §2
Brain [30] = assay: Ratio of AUC (0 to 60 mins) in wild type mouse brain to AUC (0 to 60 mins) in wild type mouse brain at 2.8 to 5.6 MBq, iv co-administered with GF120918; type: ADME, organism-based; details: in vivo
Brain [31] = assay: Biodistribution in P-gp/BCRP knockout mouse brain at 3.3 to 4.9 MBq, iv after up to 60 mins; type: ADME, organism-based; details: in vivo, 1 h
Liver [32] = assay: Biodistribution in FVB mouse liver assessed per gram of tissue at 1 to 4.8 MBq, iv after 30 mins; type: ADME, organism-based; details: in vivo, 0.5 h; outline: as §1
Blood [33] = assay: Biodistribution in FVB mouse blood assessed per gram of tissue at 1 to 4.8 MBq, iv after 60 mins; type: ADME, organism-based; details: in vivo, 1 h; outline: as §1
Lung [34] = assay: Biodistribution in FVB mouse lung assessed per gram of tissue at 1 to 4.8 MBq, iv after 90 mins; type: ADME, organism-based; details: in vivo, 1.5 h; outline: as §1
Blood [35] = assay: Biodistribution in FVB mouse blood assessed per gram of tissue at 1 to 4.8 MBq, iv after 15 mins; type: ADME, organism-based; details: in vivo, 0.25 h; outline: as §1
Brain [36] = assay: Biodistribution in FVB mouse brain assessed per gram of tissue at 1 to 4.8 MBq, iv after 5 mins; type: ADME, organism-based; details: in vivo; outline: as §1
Bone [37] = assay: Biodistribution in FVB mouse bone assessed per gram of tissue at 1 to 4.8 MBq, iv after 90 mins; type: ADME, organism-based, Bone element; details: in vivo, 1.5 h; outline: as §1

| Drug uptake (Blood [1]) [% ID/g] | Drug uptake (Muscle tissue [2]) [% ID/g] | Drug uptake (Liver [3]) [% ID/g] | Drug uptake (Muscle tissue [4]) [% ID/g] | Drug uptake (Brain [5]) [% ID/g] | AUC (Brain [6]) [SUV·min] | Drug uptake (Lung [7]) [% ID/g] | Drug uptake (Kidney) [% ID/g] | Drug uptake (Brain [8]) [% ID/g] | Activity (Brain [9]) | Drug uptake (Blood [10]) [% ID/g] | AUC (Brain [11]) [SUV·min] | Drug uptake (Spleen [12]) [% ID/g] | Drug uptake (Lung [13]) [% ID/g] | Drug uptake [14] [% ID/g] | Stability (Brain [15]) [%] | Drug uptake (Pancreas) [% ID/g] | Drug uptake (Muscle tissue [16]) [% ID/g] | Drug uptake (Lung [17]) [% ID/g] | Drug uptake [18] [% ID/g] | Compound | other results |
| --- | --- | --- | --- | --- | --- | --- | --- | --- | --- | --- | --- | --- | --- | --- | --- | --- | --- | --- | --- | --- | --- |
| 1.39 | 0.38 | 5.99 | 0.62 | 0.16 | 30.2 | 13.32 | 24.17 | 0.17 | Active | 0.36 | 39.8 | 5.74 | 19.6 | 7.09 | 91.4 | 11.15 | 0.53 | 7.21 | 12.48 | COc1cc2c(cc1OC)CN(CCc1ccc(NC(=O)c3cccc4c(=O)c5cccc(OCC[18F])c5[nH]c34)cc1)CC2 | Drug uptake (Heart [19]): 1.19 % ID/g; Drug uptake [20]: 7.6 % ID/g; Drug uptake (Spleen [21]): 5.34 % ID/g; SUV (Brain [22]): 4.4; AUC (Blood [23]): 25.3 SUV·min; Drug uptake (Heart [24]): 1.38 % ID/g; Drug uptake [25]: 17.15 % ID/g; Drug uptake (Blood [26]): 0.65 % ID/g; Drug uptake (Bone [27]): 1.99 % ID/g; Drug uptake (Muscle tissue [28]): 1.75 % ID/g; AUC (Blood [29]): 25.6 SUV·min; Ratio AUC (Brain [30]): 6.9; Activity (Brain [31]): Active; Drug uptake (Liver [32]): 5.35 % ID/g; Drug uptake (Blood [33]): 0.4 % ID/g; Drug uptake (Lung [34]): 4.09 % ID/g; Drug uptake (Blood [35]): 0.72 % ID/g; Drug uptake (Brain [36]): 0.18 % ID/g; Drug uptake (Bone [37]): 1.3 % ID/g |
| 1.39 | 0.68 | 31.06 | 1.04 | 0.11 | 28.1 | 20.55 | 16.09 | 0.1 | Active | 0.57 | 32.9 | 7.18 | 22.5 | 9.42 | 92.5 | 8.56 | 0.92 | 17.89 | 22.42 | COc1cc(NC(=O)c2cnc3ccccc3c2)c(C(=O)Nc2ccc(CCN3CCc4cc(OC)c(OCC[18F])cc4C3)cc2)cc1OC | Drug uptake (Heart [19]): 2.09 % ID/g; Drug uptake [20]: 14.09 % ID/g; Drug uptake (Spleen [21]): 6.73 % ID/g; SUV (Brain [22]): 4; AUC (Blood [23]): 42.2 SUV·min; Drug uptake (Heart [24]): 2.86 % ID/g; Drug uptake [25]: 24.45 % ID/g; Drug uptake (Blood [26]): 0.63 % ID/g; Drug uptake (Bone [27]): 2.17 % ID/g; Drug uptake (Muscle tissue [28]): 2.23 % ID/g; AUC (Blood [29]): 33.2 SUV·min; Ratio AUC (Brain [30]): 7.1; Activity (Brain [31]): Active; Drug uptake (Liver [32]): 23.23 % ID/g; Drug uptake (Blood [33]): 0.61 % ID/g; Drug uptake (Lung [34]): 15.76 % ID/g; Drug uptake (Blood [35]): 0.88 % ID/g; Drug uptake (Brain [36]): 0.13 % ID/g; Drug uptake (Bone [37]): 1.45 % ID/g |
